Test results taken from PMC3074116 (Translational stroke research, 2011).

Assays:
[1] = system: H4IIE cells; assay: Lipid peroxidation measured as 8-isoprostane; format: cell-based, rat; conditions: 1–300 μM
[2] = system: P-glycoprotein (PgP); assay: P-glycoprotein binding using the MTT assay with and without cyclosporin A; conditions: 50 μM, 24-h exposure, n=7; for % Control (compound+CSA): with CSA; for % Control (compound): without CSA
[3] = system: H4IIE cells; assay: CTox ranking; format: cell-based, rat; conditions: generated from TC50 values by proprietary algorithm
[4] = system: rat cognition assay; conditions: 10 mg/kg by gavage; cited from earlier work
[5] = system: H4IIE cells; assay: Intracellular glutathione; format: cell-based, rat; conditions: for GSH content TC50: 24-h exposure; for effect on intracellular GSH content: 1–300 μM
[6] = Metabolic stability in rat microsomes; format: in vitro ADME; conditions: 1 μM; for metabolic stability (in words): male Sprague–Dawley rat microsomal preparation; for percent of parent remaining: HPLC/MS
Procedure, shortened: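 Incubated at 1 μM for 30 min at 37°C with pooled liver microsomes from non-induced male Sprague–Dawley rats. Parent loss measured by HPLC-MS on a C18 column at 50°C (water/0.1% formic acid; acetonitrile/0.07% formic acid). Triplicate percent parent remaining; ranked low (100–65%), moderate (65–45%) or high (<45%) metabolism.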

[7] = system: rabbit embolic stroke model; conditions: cited from earlier work
[8] = system: Cytochrome P450 1A1/2
[9] = Solubility in culture medium; format: physicochemical; conditions: for soluble up to and including: culture medium with 10% bovine serum and 10% calf serum, 37°C
[10] = system: H4IIE cells; conditions: for Cell number (cell mass) TC50: 24-h exposure, n=7 replicates
[11] = system: H4IIE cells; conditions: 24-h exposure, n=7 replicates
[12] = system: HT22 cells; conditions: cited from earlier work
[13] = system: HT22 cells; conditions: read-out: EC50 neuroprotection, glutamate (5 mM); cited from earlier work
[14] = system: H4IIE cells; conditions: 24-h exposure, GST leakage, n=3 replicates
[15] = 100 mg/kg single bolus injection

Structure (SMILES)	effect on 8-isoprostane (lipid peroxidation) [1]	% Control (compound+CSA) [2]	% Control (compound) [2]	CTox value (sustained concentration expected to produce toxicity in a rat 14-day repeat dose study) [3]	GSH content TC50 [5]	metabolic stability (in words) [6]	percent of parent remaining ([6]; rat microsomes, 30 min at 37°C)	soluble up to and including [9]	Cell number (cell mass) TC50 [10]	MemTox TC50 [14]	effect on intracellular GSH content [5]	further results
COc1cc(C=Cc2cc(/C=C/c3ccc(O)c(OC)c3)nn2-c2ccccc2)ccc1O [CNB-001]	did not have any effect	79.0%	79.9%	42 µM	76 µM	metabolically unstable	42%	≥ 100 µM	88 µM	193 µM	–	object recognition index [4]: significantly increased; metabolism ranking ([6]; rat microsomes, 30 min at 37°C): high (<45% as high); acute toxicity [7, 15]: without any signs of acute toxicity; behavior [7, 15]: significant behavioral improvement; concentration with apparent inhibition of EROD activity ([8]; Fig. 2): above 10 μM; IC50 ([8]; read-out: EROD activity inhibition IC50, H4IIE cells): ~25 µM; solubility at 300 μM ([9]; culture medium, 300 μM): not completely soluble; MTT TC50 [11]: 131 µM; effect on GSH levels in HT22 cells [12]: no effect; EC50 [13]: 0.7 µM
CC(C)(C)[N+]([O-])=Cc1ccc(S(=O)(=O)[O-])cc1S(=O)(=O)[O-].[Na+].[Na+] [NXY-059, Disodium 4-[[(1,1,-dimethylethyl)imino]methyl]benzene-1,3-disulfonate N-oxide]	no effect	93.6%	100.0%	> 300 µM	> 300 µM	very stable metabolically	93%	≥ 300 µM	>300 µM	>300 µM	no effect	maximum therapeutic window ([7]; time following embolization): 1 h
CC1=NN(c2ccccc2)C(=O)C1 [Radicut, 3-Methyl-1-phenyl-2-pyrazolin-5-one]	no effect	94.8%	95.9%	> 300 µM	> 300 µM	metabolically unstable	28%	–	>300 µM	>300 µM	no effect	time of administration following embolization at which still active [7]: 3 h; solubility [9]: ≥ 300 µM; decrease in cell proliferation ([10]; 300-μM exposure): 30%
